Measurements pooled from the literature.
Compare with care: the assays were run in different laboratories.
Target: Ribosomal protein S6 kinase beta-1 (RPS6KB1, Homo sapiens, UniProt P23443)
Observed: enzyme activity
Action: inhibitor

SMILES | test | conditions | remaining activity
Cc1[nH]c(/C=C2\C(=O)Nc3ccc(F)cc32)c(C)c1C(=O)N[C@H]1CCN(C(=O)N(C)C)C1 |  | 0.1 µM | 84%
FC(F)c1nc2ccccc2n1-c1nc(N2CCOCC2)nc(N2CCOCC2)n1 |  | 10 µM | 98%
CC(C)(C)c1nc(-c2cccc(NS(=O)(=O)c3c(F)cccc3F)c2F)c(-c2ccnc(N)n2)s1 | radiometric | 1 µM | 75%
CCCOc1ccc(OC)c(F)c1C(=O)c1ccc(C(=O)N[C@@H]2CNC[C@H]2NC(=O)c2ccc3[nH]ncc3c2)cc1 |  | 10 µM | 2%
CC(C)(C)C(=O)c1sc(NC2CCCCC2)nc1N |  | 10 µM | 86%
CCN(CC)c1ccc(C2=NNC(=O)CC2C)cc1[N+](=O)[O-] (stereo not drawn) |  | 10 µM | 109%
Cc1ccc(C(=O)Nc2ccc(CN3CCN(C)CC3)c(C(F)(F)F)c2)cc1C#Cc1cnc2cccnn12 |  | 23.5 nM | 68%
Nc1nc(Nc2ccccc2)sc1C(=O)c1c(F)cccc1F |  | 10 µM | 57%
Cc1ccc(Nc2nccc(N(C)c3ccc4c(C)n(C)nc4c3)n2)cc1S(N)(=O)=O |  | 0.5 µM | 96%
CCN(CC)CCNC(=O)c1c(C)[nH]c(/C=C2\C(=O)Nc3ccc(F)cc32)c1C |  | 0.1 µM | 79%
Cc1sc(C(=O)NC2COC2)cc1-n1cc(NC(=O)Nc2c(F)cccc2Cl)cn1 |  | 10 µM | 92.1%
COc1cc(Nc2cnc(C#N)c(O[C@H](C)CN(C)C)n2)ncc1-c1cnn(C)c1 | radiometric | 10 µM | 85%
